How the values were obtained:
[1] = test system: Liver microsome; experiment: Stability in human liver microsomes assessed as compound remaining; assay type: ADME
[2] = test system: Liver microsome; experiment: Stability in rat liver microsomes assessed as compound remaining; assay type: ADME
[3] = Stability in mouse liver microsomes assessed as compound remaining; assay type: ADME
[4] = Half life in mouse at 2 mg/kg, iv; assay type: ADME, organism-based; settings: in vivo
[5] = Clearance in mouse at 2 mg/kg, iv; assay type: ADME, organism-based; settings: in vivo
[6] = test system: Mus musculus; experiment: Clearance in mouse at 2 mg/kg, iv relative to hepatic blood flow; assay type: ADME, organism-based, Liver; settings: in vivo
[7] = Volume of distribution at steady state in mouse at 2 mg/kg, iv; assay type: ADME, organism-based; settings: in vivo, read-out: Vdss
Procedure, shortened: (§1)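 Multi-species pharmacokinetic study with separate iv and oral dosing arms. Steady-state volume of distribution was taken from the iv arm: 2 mg/kg in mouse and rat, 1 mg/kg in cynomolgus monkey and dog. Oral doses in the same study were 5 mg/kg in mouse and rat and 1 mg/kg in monkey and dog.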

[8] = Oral bioavailability in mouse at 5 mg/kg; assay type: ADME, organism-based; settings: in vivo
[9] = test system: Mus musculus; experiment: Ratio of Cmax to Cmin in mouse at 5 mg/kg, po; assay type: ADME, organism-based; settings: in vivo
[10] = Half life in rat at 2 mg/kg, iv; assay type: ADME, organism-based; settings: in vivo
[11] = Clearance in rat at 2 mg/kg, iv; assay type: ADME, organism-based; settings: in vivo
[12] = test system: Rattus norvegicus; experiment: Clearance in rat at 2 mg/kg, iv relative to hepatic blood flow; assay type: ADME, organism-based, Liver; settings: in vivo
[13] = Volume of distribution at steady state in rat at 2 mg/kg, iv; assay type: ADME, organism-based; settings: in vivo, read-out: Vdss; procedure, shortened: as §1
[14] = Oral bioavailability in rat at 5 mg/kg; assay type: ADME, organism-based; settings: in vivo
[15] = test system: Rattus norvegicus; experiment: Ratio of Cmax to Cmin in rat at 5 mg/kg, po; assay type: ADME, organism-based; settings: in vivo
[16] = Half life in cynomolgus monkey at 1 mg/kg, iv; assay type: ADME, organism-based, Macaca fascicularis; settings: in vivo
[17] = Clearance in cynomolgus monkey at 1 mg/kg, iv; assay type: ADME, organism-based, Macaca fascicularis; settings: in vivo
[18] = test system: Cynomolgus monkey; experiment: Clearance in cynomolgus monkey at 1 mg/kg, iv relative to hepatic blood flow; assay type: ADME, organism-based, Macaca fascicularis, Liver; settings: in vivo
[19] = Volume of distribution at steady state in cynomolgus monkey at 1 mg/kg, iv; assay type: ADME, organism-based, Macaca fascicularis; settings: in vivo, read-out: Vdss; procedure, shortened: as §1
[20] = Oral bioavailability in cynomolgus monkey at 1 mg/kg; assay type: ADME, organism-based, Macaca fascicularis; settings: in vivo
[21] = test system: Cynomolgus monkey; experiment: Ratio of Cmax to Cmin in cynomolgus monkey at 1 mg/kg, po; assay type: ADME, organism-based, Macaca fascicularis; settings: in vivo
[22] = Half life in dog at 1 mg/kg, iv; assay type: ADME, organism-based, Canis lupus familiaris; settings: in vivo
[23] = Clearance in dog at 1 mg/kg, iv; assay type: ADME, organism-based, Canis lupus familiaris; settings: in vivo
[24] = test system: Canis familiaris; experiment: Clearance in dog at 1 mg/kg, iv relative to hepatic blood flow; assay type: ADME, organism-based, Canis lupus familiaris, Liver; settings: in vivo
[25] = Volume of distribution at steady state in dog at 1 mg/kg, iv; assay type: ADME, organism-based, Canis lupus familiaris; settings: in vivo, read-out: Vdss; procedure, shortened: as §1
[26] = Oral bioavailability in dog at 1 mg/kg; assay type: ADME, organism-based, Canis lupus familiaris; settings: in vivo
[27] = test system: Canis familiaris; experiment: Ratio of Cmax to Cmin in dog at 1 mg/kg, po; assay type: ADME, organism-based, Canis lupus familiaris; settings: in vivo
[28] = test system: Rattus norvegicus; experiment: Anti-inflammatory activity in Lewis rat complete Freund's adjuvant-induced arthritis model of human rheumatoid arthritis assessed as reduction in hind paw swelling at 0.5 and 3 mg/kg, po QD for 21 days starting at day 0 by plethysmometry; assay type: functional, organism-based
Procedure, shortened: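 Male Lewis rats given complete Freund's adjuvant with heat-killed Mycobacterium butyricum subcutaneously at the tail base. Dosed orally once daily for 21 days from day 0. Hind paw volume measured by water displacement plethysmometry at baseline and over three weeks; increase above baseline calculated. Compared with vehicle, p<0.05.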

Stability [1]: 88%
Stability [2]: 100%
Stability [3]: 100%
half-life [4]: 4.5 h
clearance [5]: 0.3 mL/min/kg
CL [6]: < 1%
Vd [7]: 0.1 L/kg
bioavailability [8]: 70%
Ratio [9]: 2.8
half-life [10]: 4.8 h
clearance [11]: 1 mL/min/kg
CL [12]: 1.4%
Vd [13]: 0.4 L/kg
bioavailability [14]: 100%
Ratio [15]: 26
half-life [16]: 1.1 h
clearance [17]: 14 mL/min/kg
CL [18]: 32%
Vd [19]: 0.5 L/kg
bioavailability [20]: 12%
Ratio [21]: > 400
half-life [22]: 6.1 h
clearance [23]: 2.6 mL/min/kg
CL [24]: 8.4%
Vd [25]: 0.7 L/kg
bioavailability [26]: 87%
Ratio [27]: 7.4
Structure (SMILES): O=C(O)C1CN(Cc2ccc(-c3noc(-c4onc(-c5ccccn5)c4C(F)(F)F)n3)cc2)C1
Activity [28]: Dose-dependent effect

From ChEMBL document CHEMBL3792331, “Identification and synthesis of potent and selective pyridyl-isoxazole based agonists of sphingosine-1-phosphate 1 (S1P1)” (Bioorg Med Chem Lett, 2016)
